Out of some 2,500 compounds screened, about 1,500 (60%) were called active.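 How the source made its calls: active means inhibition of at least 30% at 20 µM; inactive means the rest.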 The set was probably picked from earlier hits. The entries come from a sample that favours actives as a whole.
Target: Carboxy-terminal domain RNA polymerase II polypeptide A small phosphatase 1 (Homo sapiens) (UniProt Q9GZU7)
Experiment: SCP1 dephosphorylation blockade at one dose – biochemical, colorimetric, single concentration, confirmation (AID 540281);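 further: plate controls were DMSO with enzyme for no effect and buffer wells lacking enzyme for full effect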
Details: recombinant SCP-1 catalytic domain, phosphate release, malachite green absorbance; at 20 µM; stronger effect = higher value
Method in brief: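 Material: SCP-1 enzyme, residues 76-261; Times: 45 min phosphatase reaction at RT; Reagent: Phospho-17-mer peptide substrate; Dosing: single 20 µM final compound concentration, 1.0% DMSO; Medium: Acidic Tris acetate with 10 mM MgCl2 and Tween-20, pH 5.5; Technique: absorbance at 630 nm, free phosphate colorimetry.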

Sequence of Carboxy-terminal domain RNA polymerase II polypeptide A small phosphatase 1 (Homo sapiens) (Q9GZU7 76-261 limits assumed): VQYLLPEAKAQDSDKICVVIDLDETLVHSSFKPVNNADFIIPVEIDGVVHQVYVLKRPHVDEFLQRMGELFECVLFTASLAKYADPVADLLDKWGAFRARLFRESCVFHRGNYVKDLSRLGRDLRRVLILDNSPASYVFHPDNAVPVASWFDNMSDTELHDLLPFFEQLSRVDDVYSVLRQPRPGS

SMILES	inhibition
COc1ccccc1N=C1SCCCN1C	81.9% (active)
O=c1[nH]c(=O)n(CCc2ccc(F)cc2)c(O)c1/C=N/N1CCCCC1	34.8% (active)
O=C(O)CCn1cc(C=C2C(=O)NC(=S)NC2=O)c(-c2cccc(Br)c2)n1	40% (active)
